ChEMBL document CHEMBL4043283, “Discovery and Preclinical Development of IIIM-290, an Orally Active Potent Cyclin-Dependent Kinase Inhibitor” (J Med Chem, 2018)
The source made the active and inactive calls. The calls are words filed in the database; no cut-off is given here.

Key:
[1] = test system: HL-60; test: Growth inhibition of human HL60 cells at 10 uM after 48 hrs by MTT assay relative to control; format: functional; conditions: HL-60, 48 h, read-out: GI
How it was run: (§1)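 Single-concentration primary screen at 10 μM by MTT assay. Cells were NCI-sourced cancer lines grown in appropriate medium at 37 °C, 95% humidity, 5% CO2. Growth inhibition is expressed relative to control.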

[2] = test system: MCF7; test: Growth inhibition of human MCF7 cells at 10 uM after 48 hrs by MTT assay relative to control; format: functional; conditions: MCF7, 48 h, read-out: GI; how it was run: as §1
[3] = target: CDK1/Cyclin E (Homo sapiens, UniProt P06493); test: Inhibition of CDK1/cyclin E (unknown origin) after 30 mins in presence of [33P]-gamma-ATP by filter binding assay; format: protein-complex assay
Sequence of CDK1/Cyclin E (P06493 whole entry): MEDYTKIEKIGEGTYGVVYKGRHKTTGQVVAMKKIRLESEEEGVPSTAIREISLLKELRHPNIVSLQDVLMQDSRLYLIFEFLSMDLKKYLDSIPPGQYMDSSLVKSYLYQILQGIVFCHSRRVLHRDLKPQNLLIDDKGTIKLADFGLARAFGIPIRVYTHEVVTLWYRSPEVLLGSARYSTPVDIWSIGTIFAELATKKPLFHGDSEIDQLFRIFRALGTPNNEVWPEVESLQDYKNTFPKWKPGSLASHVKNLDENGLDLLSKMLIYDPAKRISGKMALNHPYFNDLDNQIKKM
Sequence of CDK1/Cyclin E (P24864 whole entry, further chain): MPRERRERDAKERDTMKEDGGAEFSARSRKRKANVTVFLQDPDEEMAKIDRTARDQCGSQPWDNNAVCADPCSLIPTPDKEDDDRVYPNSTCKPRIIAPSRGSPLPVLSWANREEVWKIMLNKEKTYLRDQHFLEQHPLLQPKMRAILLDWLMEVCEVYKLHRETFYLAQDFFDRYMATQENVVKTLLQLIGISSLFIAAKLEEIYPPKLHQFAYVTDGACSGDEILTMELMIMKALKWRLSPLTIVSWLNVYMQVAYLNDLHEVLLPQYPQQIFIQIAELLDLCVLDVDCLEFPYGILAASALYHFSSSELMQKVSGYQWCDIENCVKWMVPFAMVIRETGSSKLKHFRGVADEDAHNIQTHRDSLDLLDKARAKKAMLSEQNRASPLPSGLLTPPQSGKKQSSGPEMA

[4] = target: CDK2/Cyclin O (Homo sapiens, UniProt P22674+P24941); test: Inhibition of CDK2/cyclin O (unknown origin) after 30 mins in presence of [33P]-gamma-ATP by filter binding assay; format: protein-complex assay
[5] = target: Cyclin-dependent kinase 7/ cyclin H (Homo sapiens, UniProt P50613); test: Inhibition of CDK7/cyclin H (unknown origin) after 30 mins in presence of [33P]-gamma-ATP by filter binding assay; format: protein-complex assay
Sequence of Cyclin-dependent kinase 7/ cyclin H (P51946 whole entry): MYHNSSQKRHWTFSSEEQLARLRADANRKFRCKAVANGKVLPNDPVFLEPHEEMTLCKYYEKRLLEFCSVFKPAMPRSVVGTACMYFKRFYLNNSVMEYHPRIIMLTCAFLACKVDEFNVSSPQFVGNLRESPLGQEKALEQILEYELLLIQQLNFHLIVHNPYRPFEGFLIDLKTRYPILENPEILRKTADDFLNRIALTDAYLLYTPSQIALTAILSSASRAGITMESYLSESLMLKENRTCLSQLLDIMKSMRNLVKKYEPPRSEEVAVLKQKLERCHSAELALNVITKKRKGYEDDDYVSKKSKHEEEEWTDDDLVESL
Sequence of Cyclin-dependent kinase 7/ cyclin H (P50613 whole entry): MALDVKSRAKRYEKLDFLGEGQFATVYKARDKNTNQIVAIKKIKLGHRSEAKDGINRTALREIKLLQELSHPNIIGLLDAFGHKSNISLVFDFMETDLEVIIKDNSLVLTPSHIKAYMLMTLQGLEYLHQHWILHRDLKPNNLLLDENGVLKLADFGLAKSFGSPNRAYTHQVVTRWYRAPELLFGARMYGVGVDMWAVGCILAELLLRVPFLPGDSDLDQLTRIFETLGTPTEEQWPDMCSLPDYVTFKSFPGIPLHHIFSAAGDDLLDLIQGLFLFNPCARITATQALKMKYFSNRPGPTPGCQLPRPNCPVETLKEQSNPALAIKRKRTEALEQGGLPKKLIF

[6] = test system: Tyrosine-protein kinase ABL1 (Homo sapiens), P00519 [H396P]; test: Inhibition of partial length human ABL1 H396P mutant expressed in mammalian expression system at 0.5 uM by KINOMEscan method relative to control
How it was run: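 Competition binding screen (KINOMEscan) at 0.5 μM; primary binding read out as % of control, lower values indicating stronger interaction.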

[7] = test system: BT-549; test: Growth inhibition of human BT549 cells after 48 hrs by MTT assay; format: functional; conditions: BT-549, 48 h
How it was run: (§2)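 Cancer cell lines sourced from the National Cancer Institute (USA). Cells kept in appropriate growth medium at 37 °C, 95% humidity, 5% CO2. Antiproliferation read by tetrazolium (MTT) assay. GI50 values were determined only for compounds selected after an initial single-concentration screen.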

[8] = test system: T47D; test: Growth inhibition of human T47D cells after 48 hrs by MTT assay; format: functional; how it was run: as §2
[9] = test system: HCT-116; test: Growth inhibition of human HCT116 cells after 48 hrs by MTT assay; format: functional; conditions: HCT-116, 48 h; how it was run: as §2
[10] = Growth inhibition of human NCI-H322 cells after 48 hrs by MTT assay; format: functional; conditions: NCI-H322, 48 h; how it was run: as §2
[11] = test system: OVCAR-4; test: Growth inhibition of human OVCAR4 cells after 48 hrs by MTT assay; format: functional; conditions: OVCAR-4, 48 h; how it was run: as §2
[12] = Growth inhibition of HGF after 48 hrs by MTT assay; format: cell-based; conditions: human, HGF cells
[13] = test system: MIA PaCa-2; test: Induction of apoptosis in human MIAPaCa2 cells assessed as intracellular vesicle formation after 24 hrs by scanning electron microscopy; format: functional, cell-based
How it was run: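 Cells exposed to different compound concentrations for 24 h on coverslips, fixed in 2.5% glutaraldehyde in 0.1 M phosphate buffer pH 7.2 (4 °C, 24 h), postfixed in 1% OsO4 4 h, ethanol-dehydrated, critical-point dried with HMDS, gold-coated, imaged at 20 kV.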

[14] = Chemical stability of compound in hydrochloric acid buffer at pH 1.2 assessed as parent compound remaining at 120 ug/ml after 24 hrs by HPLC method; format: physicochemical; conditions: read-out: Stability
[15] = Chemical stability of compound in phosphate buffered saline at pH 6.8 assessed as parent compound remaining at 120 ug/ml after 24 hrs by HPLC method; format: physicochemical; conditions: read-out: Stability
[16] = Chemical stability of compound in phosphate buffered saline at pH 7.4 assessed as parent compound remaining at 120 ug/ml after 24 hrs by HPLC method; format: physicochemical; conditions: read-out: Stability
[17] = target: Cytochrome P450 1A2 (Homo sapiens, UniProt P05177); test: Inhibition of human CYP1A2 using fluorogenic substrate preincubated with co-factor for 10 mins followed by enzyme-substrate addition by fluorometric method; format: ADME
Sequence of Cytochrome P450 1A2 (P05177 whole entry): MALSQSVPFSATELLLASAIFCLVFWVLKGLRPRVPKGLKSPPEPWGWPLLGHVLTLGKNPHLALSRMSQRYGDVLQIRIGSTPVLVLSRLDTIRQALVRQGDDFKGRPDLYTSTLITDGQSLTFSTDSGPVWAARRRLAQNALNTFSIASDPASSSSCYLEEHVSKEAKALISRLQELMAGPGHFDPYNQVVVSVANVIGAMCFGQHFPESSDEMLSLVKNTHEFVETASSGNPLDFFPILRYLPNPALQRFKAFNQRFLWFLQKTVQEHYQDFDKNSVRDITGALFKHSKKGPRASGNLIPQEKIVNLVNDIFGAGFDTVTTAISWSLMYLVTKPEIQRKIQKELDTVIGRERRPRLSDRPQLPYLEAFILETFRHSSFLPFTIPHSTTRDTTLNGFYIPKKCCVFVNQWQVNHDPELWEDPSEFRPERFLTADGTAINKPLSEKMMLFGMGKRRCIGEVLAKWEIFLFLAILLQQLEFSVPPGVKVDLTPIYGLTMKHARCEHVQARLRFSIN
How it was run: (§3)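 Cofactor plus test item or vehicle, in triplicate, preincubated 10 min at 37 °C; prewarmed enzyme–substrate mix added and incubated at 37 °C with shaking. Quench: acetonitrile (CYP2C19, CYP3A4) or 0.25 M Tris in 60% methanol (CYP2C9, CYP2D6). Metabolite fluorescence read; % inhibition computed against enzyme controls and enzyme-free blanks.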

[18] = target: Cytochrome P450 2D6 (Homo sapiens, UniProt P10635); test: Inhibition of human CYP2D6 using fluorogenic substrate preincubated with co-factor for 10 mins followed by enzyme-substrate addition by fluorometric method; format: ADME; how it was run: as §3
Sequence of Cytochrome P450 2D6 (P10635 whole entry): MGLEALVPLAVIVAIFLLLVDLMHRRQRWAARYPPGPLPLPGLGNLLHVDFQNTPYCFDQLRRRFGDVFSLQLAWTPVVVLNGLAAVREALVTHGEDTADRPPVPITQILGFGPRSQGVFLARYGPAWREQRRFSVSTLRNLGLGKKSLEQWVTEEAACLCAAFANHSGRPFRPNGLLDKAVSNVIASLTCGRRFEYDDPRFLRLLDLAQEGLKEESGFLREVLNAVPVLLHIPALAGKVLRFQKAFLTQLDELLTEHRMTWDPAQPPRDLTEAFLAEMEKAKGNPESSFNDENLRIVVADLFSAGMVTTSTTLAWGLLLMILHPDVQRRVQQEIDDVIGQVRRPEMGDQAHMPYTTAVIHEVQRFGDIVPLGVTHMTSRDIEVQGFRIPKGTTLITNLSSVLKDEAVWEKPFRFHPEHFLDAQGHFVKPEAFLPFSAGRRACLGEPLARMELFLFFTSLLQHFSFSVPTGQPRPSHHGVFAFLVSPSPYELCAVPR

[19] = Half life in monkey liver microsomes at 100 uM after 30 mins by LC-MS/MS analysis; format: ADME, Macaca mulatta, microsome; conditions: rhesus monkey
How it was run: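 Parent loss followed over time to give half-life, with NADPH as cofactor for microsomal phase I metabolism.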

[20] = Intrinsic clearance in human liver microsomes assessed per mg of protein at 100 uM after 30 mins by LC-MS/MS analysis; format: ADME, microsome; conditions: read-out: CLH
[21] = Intrinsic clearance in dog liver microsomes assessed per mg of protein at 100 uM after 30 mins by LC-MS/MS analysis; format: ADME, Canis lupus familiaris, microsome; conditions: read-out: CLH
How it was run: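 Intrinsic clearance obtained from substrate disappearance over time, reported per mg protein (microsomes, S9) or per 10^6 cells (hepatocytes).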

[22] = Intrinsic clearance in monkey hepatocytes assessed per million cells at 3 uM after 180 mins by LC-MS/MS analysis; format: ADME, cell-based, Macaca mulatta, Hepatocyte; conditions: rhesus monkey, read-out: CLH
[23] = Elimination half life in BALB/c mouse at 1 mg/kg, iv by LC-MS/MS analysis; format: ADME, organism-based; conditions: in vivo, read-out: beta t1/2 (converted)
[24] = Clearance in BALB/c mouse at 1 mg/kg, iv by LC-MS/MS analysis; format: ADME, organism-based; conditions: in vivo
[25] = Volume of distribution in BALB/c mouse at 1 mg/kg, iv by LC-MS/MS analysis; format: ADME, organism-based; conditions: in vivo
[26] = AUC in BALB/c mouse at 10 mg/kg, po by LC-MS/MS analysis; format: ADME, organism-based; conditions: in vivo
[27] = Cmax in Sprague-Dawley rat at 3 mg/kg, po by LC-MS/MS analysis; format: ADME, organism-based; parameters: dose 3 mg/kg, route oral; conditions: in vivo
[28] = Pancreas to plasma partition coefficient, Kp of the compound in Sprague-Dawley rat at 30 mg/kg, po measured at 8 hrs; format: ADME, organism-based; conditions: pancreas and plasma
[29] = Pancreas to plasma partition coefficient, Kp of the compound in BALB/c mouse at 30 mg/kg, po measured at 0.5 hrs; format: ADME, organism-based; conditions: pancreas and plasma
[30] = test system: Salmonella typhimurium; test: Mutagenicity in Salmonella typhimurium TA1535 at 50 ug/plate in presence of liver S9 fraction by Ames test; format: toxicity; conditions: salmonella enterica subsp. enterica serovar typhimurium
[31] = test system: Salmonella typhimurium; test: Mutagenicity in Salmonella typhimurium TA102 at 50 ug/plate in presence of liver S9 fraction by Ames test; format: toxicity; conditions: salmonella enterica subsp. enterica serovar typhimurium
[32] = test system: Salmonella typhimurium; test: Mutagenicity in Salmonella typhimurium TA1535 at 50 ug/plate in absence of liver S9 fraction by Ames test; format: toxicity; conditions: salmonella enterica subsp. enterica serovar typhimurium
[33] = test system: Salmonella typhimurium; test: Mutagenicity in Salmonella typhimurium TA100 at 50 ug/plate in absence of liver S9 fraction by Ames test; format: toxicity; conditions: salmonella enterica subsp. enterica serovar typhimurium
[34] = test system: PBL; test: Genotoxicity in human PBL at 0.125 to 2 ug/ml in presence of cytokinesis blocking agent cytochalasin B and liver S9 fraction by micronucleus test; format: toxicity, cell-based

## CN1CC[C@H](c2c(O)cc(O)c3c(=O)cc(/C=C/c4c(Cl)cccc4Cl)oc23)[C@H](O)C1
[1]
  inhibition of growth at 10 µM: 90%
[2]
  inhibition of growth at 10 µM: 80%
[3]
  IC50: 0.0759 µM
[4]
  IC50: 0.138 µM
[5]
  IC50: 0.711 µM
[6]
  inhibition: > 98%
[7]
  GI50: 5 µM
[8]
  GI50: 6 µM
[9]
  GI50: 5 µM
[10]
  GI50: 2 µM
[11]
  GI50: 9 µM
[12]
  GI50 at 48 h: 18 µM
[13]
  Activity: Active
[14]
  remaining at 24 h, 120 ug/ml: 100%
[15]
  remaining at 24 h, 120 ug/ml: 81%
[16]
  remaining at 24 h, 120 ug/ml: 100%
[17]
  IC50: > 20 µM
[18]
  IC50: > 20 µM
[19]
  half-life at 100 µM: 0.417 h
[20]
  microsomal CLint at 100 µM: < 8.6 µL/min/mg
[21]
  microsomal CLint at 100 µM: > 29 µL/min/mg
[22]
  hepatocyte CLint at 3 µM: 10.6 µL/min/1e6 cells
[23]
  half-life: 5.46 h
[24]
  clearance: 55.4 mL/min/kg
[25]
  Vd: 26.2 L/kg
[26]
  AUC: 2.41 µM·h
[27]
  Cmax: 316 nM
[28]
  Kp at 8 h: 10.5
[29]
  Kp at 0.5 h: 14.2
[30]
  Activity: Non-Toxic
[31]
  Activity: Non-Toxic
[32]
  Activity: Non-Toxic
[33]
  Activity: Non-Toxic
[34]
  Activity: Non-Toxic
